# Results reported in ChEMBL document CHEMBL1128176 (J Med Chem, 1995).
# Legend:
# [1] = molecular target: Leukotriene B4 receptor (Cavia porcellus); assay: Binding affinity towards Leukotriene B4 receptor guinea pig lung membrane using [3H]LTB4 as radioligand
# Leukotriene B4 receptor [2] = molecular target: T1, Leukotriene B4 receptor (Homo sapiens, UniProt Q9NPC1+Q15722); assay: Binding affinity towards human LTB4 receptor measured as inhibition of binding of [3H]LTB4 to isolated human neutrophils
# Leukotriene B4 receptor [3] = molecular target: T1, Leukotriene B4 receptor; assay: Inhibition of LTB4 induced expression of human neutrophil integrin CD11b/CD18.; assay type: functional
# In short: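 Human neutrophils stimulated with LTB4; test agents, mostly as sodium salts, dissolved in dilute sodium bicarbonate vehicle. Integrin CD11b/CD18 surface expression read by flow cytometry. IC50 derived from inhibition of LTB4-induced up-regulation. Where SEM is given, the value is the mean of at least four determinations.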
Ki [1] [nM],Ki (Leukotriene B4 receptor [2]) [nM],IC50 (Leukotriene B4 receptor [3]) [nM],Structure (SMILES)
15,15,,CCc1cc(-c2ccc(F)cc2)c(O)cc1OCCCOc1ccccc1CCc1nnn[nH]1
,2.3,13,CCc1cc(-c2ccc(F)cc2)c(O)cc1OCCCOc1cccc(OCCCCC(=O)O)c1CCC(=O)O
16,19,11,CCCc1c(OCCCOc2cc(O)c(-c3ccccc3)cc2CC)cccc1Oc1ccccc1C(=O)O
14,10,3.2,CCCc1c(OCCCOc2cc(O)c(-c3ccccc3)cc2CC)cccc1Oc1cccc(F)c1C(=O)O
11,35,13,CCCc1c(OCCCOc2cc(O)c(-c3ccc(F)cc3)cc2CC)cccc1C(=O)c1ccccc1C(=O)O
2.8,3.3,110,CCCc1c(OCCCOc2cc(O)c(-c3ccccc3)cc2CC)ccc2c1OC(C(=O)O)CC2 (stereo not drawn)
,9.3,,CCCc1cc(CC)c(OCCCCCC(C)(C)c2nn[nH]n2)cc1O
4,36,,CCc1cc(-c2ccc(F)cc2)c(O)cc1OCCCOc1ccc2c(=O)c3ccccc3oc2c1CCC(=O)O
8.4,210,7.8,CCCc1c(OCCCOc2cc(O)c(-c3ccc(F)cc3)cc2CC)cccc1Oc1ccccc1CC(=O)O
3.8,8,31,CCc1cc(-c2ccc(F)cc2)c(O)cc1OCCCOc1ccccc1CCC(=O)O
6.4,8.3,64,CCc1cc(-c2ccc(F)cc2)c(O)cc1OCCCOc1cccc(OC)c1CCC(=O)O
4.4,3.8,17,CCCc1c(OCCCOc2cc(O)c(-c3ccc(F)cc3)cc2CC)ccc2c1OC(C(=O)O)CC2 (stereo not drawn)
0.11,0.51,,CCc1cc(-c2ccccc2)c(O)cc1OCCCOc1ccc2c(=O)c3cc(C(=O)O)ccc3oc2c1CCC(=O)O
14,36,8.5,CCc1cc(-c2ccc(F)cc2)c(O)cc1OCCCOc1cccc(Oc2ccccc2C(=O)O)c1CC(C)C
,3.1,7.8,CCc1cc(-c2ccc(F)cc2)c(O)cc1OCCCOc1cccc(OCCCCC(=O)N(C)C)c1CCC(=O)O
6.6,17,3.3,CCCc1c(OCCCOc2cc(O)c(-c3ccc(F)cc3)cc2CC)cccc1Oc1ccccc1C(=O)O [ETALOCIB]
11,350,7.4,CCCc1c(OCCCOc2cc(O)c(-c3ccc(F)cc3)cc2CC)cccc1Sc1ccccc1C(=O)O
1.4,14,95,CCCc1c(OCCCOc2cc(O)c(-c3ccc(F)cc3)cc2CC)cccc1[S+]([O-])c1ccccc1C(=O)O (stereo not drawn)
19,39,5.1,CCCc1c(OCCCCOc2cc(O)c(-c3ccc(F)cc3)cc2CC)cccc1Oc1ccccc1C(=O)O
,2.3,,CCc1cc(-c2ccc(F)cc2)c(O)cc1OCCCOc1cccc(OCCCCc2nnn[nH]2)c1CCC(=O)O
19,48,2.7,CCCc1c(OCCCOc2cc(O)c(-c3ccc(F)cc3)cc2CC)cccc1Oc1cc(F)ccc1C(=O)O
9.5,4.4,2.5,CCCc1c(OCCCOc2cc(O)c(-c3ccc(F)cc3)cc2CC)cccc1Oc1cccc(F)c1C(=O)O
6.8,150,9.5,CCCc1c(OCCCCCOc2cc(O)c(-c3ccc(F)cc3)cc2CC)cccc1Oc1ccccc1C(=O)O
0.04,0.47,,CCc1cc(-c2ccc(F)cc2)c(O)cc1OCCCOc1ccc2c(=O)c3cc(C(=O)O)ccc3oc2c1CCC(=O)O
,453,,CCc1cc(-c2ccccn2)c(O)cc1OCCCCCC(C)(C)c1nn[nH]n1
16,34,14,CCCCc1c(OCCCOc2cc(O)c(-c3ccc(F)cc3)cc2CC)cccc1Oc1ccccc1C(=O)O
12,22,,CCc1cc(-c2ccccc2)c(O)cc1OCCCOc1ccc2c(=O)c3ccccc3oc2c1CCC(=O)O
,16,,CCc1cc(-c2ccc(N(C)C)cc2)c(O)cc1OCCCCCC(C)(C)c1nn[nH]n1
,33,,CCc1cc(-c2cccc(C(F)(F)F)c2)c(O)cc1OCCCCCC(C)(C)c1nn[nH]n1
55,390,220,CCc1cc(-c2ccc(F)cc2)c(O)cc1OCCCOc1cccc(Oc2ccccc2C(=O)O)c1Cc1ccccc1
